# DYRK1A inh: rat Dyrk1A kinase inhibitors, primary screen, biochemical, single point, plate reader; AID 504441, 2011; Dual specificity tyrosine-phosphorylation-regulated kinase 1A (Rattus norvegicus), Q63470; ADP-Glo luminescence, NFATc1 peptide; inhibition, % at 12.5 µM; 310,000 compounds, 0.43% hits; in the data active means inhibition above about 50%;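 further: plate controls were vehicle with enzyme for no effect and no enzyme for full effect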
# CAL PDZ FP-1: untagged CAL PDZ binding inhibitors, primary screen, biochemical, fluorescence polarization, HTS | Golgi-associated PDZ and coiled-coil motif-containing protein (Homo sapiens), Q9HD26 | purified CAL PDZ, TMR-peptide fluorescence polarization, 1 h | inhibition, % at 24.9 µM | 300,000 compounds, 0.92% hits;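 active means mean inhibition of at least 30% with at least half of replicates also reaching 30%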;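 further: 0% = DMSO neutral control and 100% = excess unlabeled competitor peptide PRC23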
# CDK5 p35 inh: inhibitors of human CDK5/p35 kinase, primary screen, biochemical, single concentration | Cyclin-dependent kinase 5 (Homo sapiens) + Cyclin-dependent kinase 5 activator 1 (Homo … | 330,000 compounds, 0.01% hits | AID 488839, 2010 | Recombinant CDK5/p35, ADP-Glo luminescence, 60 min | inhibition, % at 10 µM;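 active means highest replicate inhibition of at least 50% and at least 75% of replicates reaching 50%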;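 further: plate controls were DMSO neutral control for no effect and GW8510 at 10 µM for full effect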
# Target sequence (Q00535 whole entry, looked up): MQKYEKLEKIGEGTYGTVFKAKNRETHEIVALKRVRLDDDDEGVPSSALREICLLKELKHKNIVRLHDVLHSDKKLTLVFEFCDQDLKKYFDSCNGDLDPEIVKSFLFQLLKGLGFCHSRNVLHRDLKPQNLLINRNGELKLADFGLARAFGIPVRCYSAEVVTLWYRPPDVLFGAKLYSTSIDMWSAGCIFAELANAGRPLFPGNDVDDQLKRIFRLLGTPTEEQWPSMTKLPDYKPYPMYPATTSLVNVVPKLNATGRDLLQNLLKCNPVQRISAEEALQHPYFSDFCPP
# Target sequence (Q15078 whole entry, looked up): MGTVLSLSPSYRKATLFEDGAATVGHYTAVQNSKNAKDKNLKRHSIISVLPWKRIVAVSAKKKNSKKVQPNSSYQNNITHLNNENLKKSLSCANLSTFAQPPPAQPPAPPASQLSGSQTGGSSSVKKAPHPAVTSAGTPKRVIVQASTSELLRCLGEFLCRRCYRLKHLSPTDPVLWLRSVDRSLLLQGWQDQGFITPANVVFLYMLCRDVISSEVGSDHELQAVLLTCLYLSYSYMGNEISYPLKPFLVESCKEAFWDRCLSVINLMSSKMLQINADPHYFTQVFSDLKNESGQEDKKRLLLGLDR
# CAL PDZ FP-2: CAL PDZ peptide-binding inhibitors, primary screen, biochemical, fluorescence polarization, Cer-tagged CAL PDZ, HTS. Golgi-associated PDZ and coiled-coil motif-containing protein (Homo sapiens), Q9HD26. purified CAL PDZ, TMR-peptide fluorescence polarization, 1 h. inhibition, % at 20 µM. 330,000 compounds, 0.02% hits;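 active means highest replicate inhibition of at least 40%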;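 further: plate controls were DMSO neutral control wells for no effect and unlabeled competitor peptide control wells for full effect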
#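 Test system: purified CerCALP PDZ construct; Compound dosing: one concentration, 20 µM compound; Also added: TMR-labelled reporter peptide T*-PRC34 bound in PDZ groove; Read-out: inhibition from polarization loss; Controls: unlabelled peptide and DMSO controls; Signal: FP readout, S and P plane fluorescence; Incubation: 1 h at RT.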
# TbMetRS inhib: T. brucei MetRS inhibitors, primary screen, biochemical, luminescence | purified T. brucei MetRS, ATP depletion, Kinase-Glo luminescence | inhibition, % at 11.9 µM | AID 624268, 2012 | methionyl-tRNA synthetase (Trypanosoma brucei brucei) | 360,000 compounds, 0.4% hits;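 active means inhibition above a per-plate cutoff of the control wells' mean inhibition plus 3 SD, cut at about 5.5% in these data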;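 further: 0% = DMSO wells median and 100% = median of wells with control inhibitor compound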
#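 Measured by: Kinase-Glo luciferase luminescence reporting remaining unconsumed ATP. Material: purified T. brucei MetRS enzyme. Doses: 11.9 µM compound single dose, 0.9% DMSO. Medium: HEPES buffer containing pyrophosphatase, BSA, spermine, DTT. Times: 15 min preincubation, 2 h reaction, all 25 °C. Reagent: methionine, ATP and bulk E. coli tRNA.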
# PvdQ acylase: P. aeruginosa PvdQ acylase inhibitors, primary screen, biochemical, fluorescence, plate reader and imaging, single point; PvdQ acylase [Pseudomonas aeruginosa LESB58]; purified PvdQ acylase; inhibition, % at 10 µM; 340,000 compounds, 0.063% hits; AID 488965, 2010; in the data active means inhibition above about 30%, passing the limit was not always enough;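 further: 0% = vehicle neutral wells and 100% = reference inhibitor wells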
# ADP-Glo artifact: ADP-Glo luciferase interference without Dyrk1A, dose response, artefact control for Dyrk1A inhibitor project, biochemical, luminescence, cherry-pick, set 02; AC50, µM (doses to about 12 µM), for the others: top-dose activity change, negative = inhibition; shares compounds with DYRK1A inh; ADP-Glo luciferase artifact assay, no Dyrk1A; 1,300 tested, under 10 active;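 active means fitted half-maximal dose AC50 no more than ten times the top valid tested dose, with luminescence dropping as dose rises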
# * marks the source's active call; other numbers are inactive results; · = no result shown. Shown are actives, neighbours in structure and some others; about 1.4% of the full set was active somewhere.
SMILES,DYRK1A inh,CAL PDZ FP-1,CDK5 p35 inh,CAL PDZ FP-2,TbMetRS inhib,PvdQ acylase,ADP-Glo artifact
Cc1cccc2nc(-c3cccc(NC(=O)c4ccc(Cl)cc4)c3)cn12,54.8*,·,1.4,-1.1,-0.2,11.3,4.3%
O=C(O)/C=C/c1ccc2noc(-c3ccccc3)c2c1,69.7*,-4.2,2.5,-2.7,-0.2,-4.8,10.7%
COc1cc(OC)c2c(-c3ccccc3)cc(=O)oc2c1,11.8,0.3,2.1,-0.8,-0.4,7.6,·
Oc1ccc2nnc3c(Br)cnn3c2c1,77.2*,-6.0,-0.6,-1.1,-0.5,14.6,9.6%
CCc1ccccc1NC(=O)C1CCCN(S(=O)(=O)c2ccc3c(c2)CC(C)N3C(C)=O)C1 (stereo unspecified),56.4*,·,-0.2,-0.5,-0.8,5.0,7.8%
Cc1cccc(C(=O)NNC(=O)c2ccc(F)cc2)c1,2.8,-3.4,0.6,-1.9,-0.5,2.9,·
Cc1c(O)ccc2c(CN(C)Cc3ccccc3)cc(=O)oc12,59.2*,-1.0,-1.7,-2.7,-0.3,-3.8,8.4%
Cn1c2ccccc2c2cc(/C=N/NC(=O)c3cc(O)ccc3O)ccc21,60.5*,-4.8,2.2,-2.5,0.6,-4.1,9.3%
CCOC(=O)C(=NC1CCS(=O)(=O)C1)NNc1ccccc1Cl (stereo unspecified),-2.8,2.7,-1.6,-0.3,-0.3,-6.9,·
O=C(NCc1ccc2c(c1)OCO2)c1nc(Cn2ccc([N+](=O)[O-])n2)no1,2.0,-2.1,0.4,-0.1,-0.2,-13.5,·
C=CS(=O)(=O)c1c2cc(OC)ccc2nc2ccc(OC)cc12,60.5*,0.5,1.6,-1.7,0.2,-19.7,6.1%
COc1ccc(-c2cc(NCCc3ccncc3)n3ncnc3n2)cc1,51.0*,·,0.0,-2.0,-0.6,2.2,4.9%
COc1ccc(Cl)cc1N(C(C)=O)c1nc(C)cc(C)c1C#N,15.3,·,0.3,1.0,-1.2,-19.2,·
O=C1NC(=O)/C(=C\c2ccc(Br)o2)S1,65.6*,-6.0,-0.6,-1.5,-0.5,17.9,13.0%
Cc1cccc(NC(=S)NN2CCN(C)CC2)c1,53.7*,0.6,0.8,-0.4,-0.5,-7.8,9.6%
O=c1c(O)c(-c2ccccc2)oc2cc(O)cc(O)c12,74.8*,1.9,1.0,-0.8,-2.8,2.6,5.6%
O=C(O)/C=C/c1cccc(NC(=O)Nc2ccc([N+](=O)[O-])cc2)c1,66.3*,-1.8,-0.2,-3.0,-0.8,21.8,8.1%
O=c1c(O)c(-c2cc(O)c(O)c(O)c2)oc2cc(O)cc(O)c12,89.6*,7.1,14.5,3.7,5.3,-17.4,8.5%
O=C(NCc1ccccc1)C(C1CC1)n1c(CSCCOc2ccccc2)nc2ccccc21 (stereo unspecified),·,·,·,·,-0.1,·,·
Cc1ccc(-c2nc3cc(C)c(Br)c(C)n3c2Cc2ccsc2)cc1,·,·,·,·,-0.4,·,·
Cc1ccc(C(=O)c2coc3ccc(OCC(=O)O)cc23)cc1,70.3*,-1.2,0.0,-2.6,-0.5,-12.0,10.4%
Nc1cc(N)cc(C(=O)c2ccccc2)c1,·,·,·,·,-0.6,·,·
CCNC(=O)C1(C)CCCN(Cc2cccc(Oc3ccccc3)c2)C1 (stereo unspecified),·,·,·,·,-0.3,·,·
Nc1sc2c(c1C(=O)NCCc1ccccc1)CCCC2,·,·,·,·,-0.5,·,·
CCN(CC)c1ccc(/C=C2\C(=O)c3ccc(C(=O)O)cc3C2=O)cc1,60.8*,-2.0,5.8,-3.1,-0.5,2.3,4.6%
SMILES,DYRK1A inh,CAL PDZ FP-1,CDK5 p35 inh,CAL PDZ FP-2,TbMetRS inhib,PvdQ acylase,ADP-Glo artifact
Cc1cc(C(=O)N2CCCC(N3CCN(c4cccc(Cl)c4)CC3)C2)n(C)n1 (stereo unspecified),-12.2,-1.5,-0.7,-0.3,0.0,-9.7,·
NNc1nccc(Nc2ccccc2C(=O)O)n1,83.5*,-4.8,-2.0,-0.9,0.1,-6.0,8.9%
COc1ccc2c(c1)c(=O)oc1c(C)c(OCc3cc(C(=O)O)oc3C)ccc12,51.0*,1.6,3.7,-1.0,-1.3,13.7,8.2%
O=C(NCc1ccccc1)C(C1CC1)n1c(-c2cccs2)nc2ccccc21 (stereo unspecified),·,·,·,·,-0.3,·,·
Cc1ccc(S(=O)(=O)N2C[C@H]3C(=O)C[C@@H](c4ccccc4)N(S(=O)(=O)c4ccc(C)cc4)[C@H]3C[C@H]2c2ccccc2Cl)cc1,·,·,·,·,0.1,·,·
OCCN1CCN(c2ncnc3c2ncn3[C@H]2CN(Cc3cccs3)C[C@@H](CO)O2)CC1,·,·,·,·,-0.3,·,·
CC(=O)OC1(C)C=Cc2ccccc2C1=NS(=O)(=O)c1ccccc1 (stereo unspecified),·,·,·,·,-0.3,·,·
CC(C)NC(=O)NC(=O)CSc1ccc(S(=O)(=O)N2CCOCC2)cn1,7.0,-1.4,-0.5,-2.3,-0.3,7.6,·
Cc1[nH][nH]c(=O)c1N=Nc1ccccc1Cl,55.0*,·,-3.3,-0.1,0.1,-22.1,8.0%
O=c1cc(-c2ccccc2)c2c(O)cc(O)cc2o1,61.4*,·,3.3,-1.6,0.1,4.6,6.1%
O=C1NC(=O)/C(=C/c2ccc(-c3cc(C(=O)O)ccc3Cl)o2)S1,60.9*,-8.9,-2.1,-4.3,1.1,-14.1,9.7%
Cc1cc(O)c2c(c1)C(=O)c1cc(O)cc(O)c1C2=O,66.4*,-2.2,-1.5,0.7,-0.3,-3.6,7.4%
O=C1NC(=O)/C(=C\c2ccc(O)cc2O)S1,84.8*,51.8*,3.8,0.0,0.4,-8.8,7.9%
CCOc1ccc(Cl)cc1S(=O)(=O)N1CCC(C(=O)NCc2ccccn2)CC1,0.2,-4.8,0.2,-1.3,-0.2,-5.3,·
COc1ccc(Nc2ccccc2C(=O)O)cc1,-7.2,11.7,-2.1,0.7,-2.0,3.8,·
CCCS(=O)(=O)NC(=O)C1(C)CCN(C(=O)Cc2cccc3ccccc23)C1 (stereo unspecified),·,·,·,·,-0.1,·,·
O=C1CCCc2c1cc(C(=O)NCCCN1CCOCC1)c(=O)n2-c1ccc(Cl)cc1,58.0*,·,-1.9,0.5,-0.8,8.0,11.6%
COc1ccc(/C=C2\SC(N3CCCCC3)=NC2=O)cc1,67.5*,-2.9,0.2,·,-0.1,-12.5,12.4%
COc1ccc(N2CCN(C(=O)C(=O)c3cc(OC)c4ccccc4c3)CC2)cc1,·,·,·,·,-0.6,·,·
COc1ccc(/C=C(/C(=O)c2cccs2)N2C=CC=CC2=C(C#N)C#N)cc1,63.9*,0.0,0.4,-0.7,-0.2,-16.5,8.0%

# Screening results from PubChem BioAssay.
